Hits are enriched below; roughly 3.1% of the tested compounds scored in any of these assays.
Apaf1 inhib: human Apaf-1 inhibition | reconstituted apoptosome caspase-3 activity, DEVD-Rh110 fluorescence | inhibition, % at 20 µM | 0.71% of 330,000 active | AID 489030; active means inhibition of at least 40% at 20 µM;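 further: plate controls were DMSO wells for no effect and DEVD-CHO caspase inhibitor wells for full effect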
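Assay system: Apoptosome proteins | Medium: pH 7.5 Hepes buffer with CHAPS, BSA, DTT | Also added: Cytochrome c and DEVD-Rh110 substrate | Times: 30 min plus 50 min, RT | Detection: Rhodamine 110 fluorescence at Ex 480/Em 540 nm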
PAFAH1B3 FP inh: inhibitors of human PAFAH1B3; inhibition, % at 3.39 µM; Q15102; recombinant PAFAH1B3, FP-rhodamine probe, fluorescence polarization; 0.28% of 340,000 active;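 active means inhibition above the screen-wide average of all tested compounds plus 3 SD, cut at about 25% in these data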;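 further: 0% = enzyme with DMSO only and 100% = wells lacking PAFAH1B3 protein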
pPAFAH inh: pPAFAH (human) enzyme inhibition; Q13093; recombinant pPAFAH, FP-rhodamine probe fluorescence polarization; inhibition, % at 3.39 µM; 1.5% of 330,000 active; AID 463082;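 active means inhibition above the mean inhibition across the screen plus 3 SD, cut at about 25% in these data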;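 further: inhibitors block binding of the rhodamine activity-based probe so polarization drops; 0% = enzyme with DMSO and 100% = wells lacking pPAFAH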
Target sequence (Q13093 whole entry, looked up): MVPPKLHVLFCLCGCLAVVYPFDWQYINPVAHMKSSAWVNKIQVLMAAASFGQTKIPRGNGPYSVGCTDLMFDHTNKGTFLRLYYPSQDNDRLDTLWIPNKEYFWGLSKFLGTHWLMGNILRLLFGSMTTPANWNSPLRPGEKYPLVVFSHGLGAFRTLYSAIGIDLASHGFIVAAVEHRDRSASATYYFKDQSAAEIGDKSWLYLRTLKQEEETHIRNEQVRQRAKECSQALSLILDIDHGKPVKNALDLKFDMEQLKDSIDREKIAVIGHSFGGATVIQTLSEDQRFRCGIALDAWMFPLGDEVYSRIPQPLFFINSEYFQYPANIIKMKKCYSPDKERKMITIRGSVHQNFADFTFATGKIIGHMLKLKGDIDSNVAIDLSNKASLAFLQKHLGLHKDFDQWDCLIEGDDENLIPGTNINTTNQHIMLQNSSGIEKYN
PAFAH1B2 inh: inhibitors of human PAFAH1B2 | recombinant PAFAH1B2, FP-rhodamine activity probe, fluorescence polarization | AID 492953 | 1.2% of 340,000 active | inhibition, % at 3.39 µM;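 active means inhibition above the mean of all tested compounds plus 3 SD, cut at about 24% in these data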;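 further: 0% = enzyme with DMSO and 100% = wells lacking PAFAH1B2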
PAFAH2 FP inh: PAFAH2 (human) inhibition | Q99487 | 0.99% of 340,000 active | recombinant PAFAH2, FP-rhodamine activity probe, fluorescence polarization | inhibition, % at 3.39 µM;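 active means inhibition above the mean over all tested compounds plus 3 SD, cut at about 30% in these data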;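 further: inhibitors block probe labeling of enzyme so polarization drops; 0% = enzyme with DMSO and 100% = wells lacking PAFAH2 protein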
Apaf-1 inh conf2: Apaf-1 inhibition, single-dose confirmed | shares compounds with Apaf1 inhib | reconstituted apoptosome, caspase-3 DEVD-Rh110 fluorescence | inhibition, % at 20 µM | 25% of 1,800 active | AID 504614;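 active means mean inhibition of at least 40% at 20 µM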;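 further: plate controls were DMSO wells for no effect and DEVD-CHO caspase inhibitor control wells for full effect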
Rh110 quench: counter-screen for Apaf-1 inhibitors: fluorescence interference | shares compounds with Apaf1 inhib | Rh110 fluorescence interference, quenched caspase reaction | activation (fluorescence interference), % at 20 µM | 1,800 tested, under 10 active;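 active means signal rise of 40% or more at 20 µM, treated as a fluorescence artifact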
Apaf1 inh interf: counter-screen for Apaf-1 inhibitors: fluorescence interference, dose response; fluorescence interference counterscreen, Apaf-1 assay format; 460 tested, under 10 active; IC50, µM; shares compounds with Apaf1 inhib; call rule not given here
* = called active by the depositor; nt = no result shown; ! = not active in a repeat.

SMILES | Apaf1 inhib | PAFAH1B3 FP inh | pPAFAH inh | PAFAH1B2 inh | PAFAH2 FP inh | Apaf-1 inh conf2 | Rh110 quench | others
CCN1CCN(Cc2ccc(NC(=O)c3cc(NC(=O)c4cc(-c5ccc(OC)cc5)n[nH]4)cc(OC)c3)cc2C(F)(F)F)CC1 | 56.3* | -89.1 | -44.7 | -43.7 | -100.0 | 18.3 | 5.3
Oc1ccccc1-n1nc2ccc3nonc3c2n1 | -19.7 | 8.2 | 3.0 | 4.1 | 4.4 | nt | nt
O=C1NC2=C(CCc3ccccc32)C(c2ccccc2)N1 (stereo not drawn) | 91.5* | 3.0 | 1.9 | -2.6 | -3.4 | 12.7 | 0.0
Cc1[nH]n(-c2ccccc2)c(=O)c1/C=N\NC(=O)C1COc2ccccc2O1 (stereo not drawn) | 53.9* | 11.1 | 10.6 | -1.4 | 6.6 | 64.8* | -6.0 | Apaf1 inh interf=>100
Cc1cccc(-n2c(N)c(C(=O)NCCN3CCOCC3)c3nc4ccccc4nc32)c1 | 50.6* | nt | 2.8 | nt | nt | 12.4 | 3.0
C/C(=N\NC(=O)Cc1cc(=O)[nH][nH]1)c1cccc([N+](=O)[O-])c1 | 51.4* | 0.1 | 3.6 | 1.7 | 5.9 | 10.7 | -2.4
CCOC(=O)C1CCN(C(=O)C2COc3ccccc3O2)CC1 (stereo not drawn) | 2.2 | 3.9 | 2.5 | 4.8 | -0.9 | nt | nt
CN(C)S(=O)(=O)c1ccc(NC(=O)CN2CCCC2c2ccc3c(c2)OCCCO3)cc1 (stereo not drawn) | 45.8* | -2.3 | 1.7 | -5.2 | -3.9 | 31.6 | 3.9
Cc1ccc(C(=O)NNc2cc(N3CCCC3)nc(N3CCCC3)n2)cc1 | 97.0* | nt | 31.9* | nt | nt | 88.7* | 8.4 | Apaf1 inh interf=>100
C=CCN1C=C2C(=O)C(C)(OC(=O)CCC(=O)OC)C(=O)C=C2C=C1C1CC1 (stereo not drawn) | 43.0* | 0.8 | 4.5 | 0.3 | 3.7 | 53.5* | 1.6 | Apaf1 inh interf=>100
CCN1CCN(Cc2ccc(NC(=O)c3cc(NC(=O)C4=NN(c5ccccc5)C(=O)C4)cc(OC)c3)cc2C(F)(F)F)CC1 | 50.6* | 9.2 | 18.8 | 4.1 | 0.1 | 20.6 | 11.6
N#Cc1cc2c(nc1SCC(N)=O)CCCCC2 | -1.7 | 5.5 | 3.6 | 2.1 | -4.3 | nt | nt
COc1ccccc1N1C(=O)N(CC(=O)C(C)(C)C)c2ccccc2S1(=O)=O | 3.7 | 1.7 | 0.7 | 6.0 | 4.6 | nt | nt
O=C1C(SCCO)=C(SCCO)C(=O)c2ccccc21 | 96.9* | 46.5* | 3.8 | 46.0* | 49.8* | 96.2* | 0.3 | Apaf1 inh interf=>100
N#C/C(=C\c1ccc(N2CCOCC2)o1)C(=O)NCC1CCCO1 (stereo not drawn) | -3.5 | 6.3 | -2.4 | 2.7 | 4.8 | nt | nt
O=C(NCc1ccccc1)C(c1ccc(F)cc1)N(C(=O)c1csnn1)c1ccccc1 (stereo not drawn) | 15.4 | 2.4 | -9.7 | -3.6 | -0.3 | nt | nt
O=C(Cc1ccc(NC(=O)C2CCN(C(=O)C3CC3)CC2)cc1)Nc1ccc(C(=O)N2CCOCC2)cc1 | nt | 0.5 | nt | -4.0 | 1.6 | nt | nt
Cc1cccc(NC(=O)CSCC(=O)N(C)Cc2ccc(Cl)c(Cl)c2)c1 | 62.6* | 8.9 | 2.5 | 13.1 | -0.7 | 45.9* | 12.2 | Apaf1 inh interf=>100
CC(=O)N1C(c2ccccc2)CC(=O)OC1c1ccc2c(c1)OCO2 (stereo not drawn) | -0.6 | -1.5 | -4.3 | -3.6 | 1.1 | nt | nt
CC(=O)N/C(=C\c1ccc(F)cc1)C(=O)OCc1ccccc1 | 1.9 | 4.7 | 4.3 | 1.5 | 2.7 | nt | nt
Cc1cc(C)nc(-n2nc(C)cc2NC(=O)CN2CCc3ccccc3C2)n1 | 54.2* | 10.1 | 1.4 | 2.3 | 1.9 | 15.4 | -1.6
O=C(OCc1nc2ccccc2s1)c1ccc([N+](=O)[O-])o1 | 69.3* | -2.4 | 1.9 | 0.9 | 8.4 | 14.9 | 7.4

Assay outcomes deposited in PubChem BioAssay by several laboratories.
